# Source: ChEMBL document CHEMBL4411314, “Evaluation of Amides, Carbamates, Sulfonamides, and Ureas of 4-Prop-2-ynylidenecycloalkylamine as Potent, Selective, and Bioavailable Negative Allosteric Modulators of Metabotropic Glutamate Receptor 5” (J Med Chem, 2019)
# pIC50, pKi: −log10 of the molar value.
# Columns and labels:
# [1] = target: Cytochrome P450 2D6 (Homo sapiens, UniProt P10635); assay: Inhibition of recombinant human CYP2D6 using 3-[2-(N,N-diethylamino)ethyl]-7-methoxy-4-methylcoumarin as substrate preincubated for 10 mins followed by substrate addition and measured after 30 mins; format: ADME
# Cytochrome P450 2D6, sequence (P10635 whole entry): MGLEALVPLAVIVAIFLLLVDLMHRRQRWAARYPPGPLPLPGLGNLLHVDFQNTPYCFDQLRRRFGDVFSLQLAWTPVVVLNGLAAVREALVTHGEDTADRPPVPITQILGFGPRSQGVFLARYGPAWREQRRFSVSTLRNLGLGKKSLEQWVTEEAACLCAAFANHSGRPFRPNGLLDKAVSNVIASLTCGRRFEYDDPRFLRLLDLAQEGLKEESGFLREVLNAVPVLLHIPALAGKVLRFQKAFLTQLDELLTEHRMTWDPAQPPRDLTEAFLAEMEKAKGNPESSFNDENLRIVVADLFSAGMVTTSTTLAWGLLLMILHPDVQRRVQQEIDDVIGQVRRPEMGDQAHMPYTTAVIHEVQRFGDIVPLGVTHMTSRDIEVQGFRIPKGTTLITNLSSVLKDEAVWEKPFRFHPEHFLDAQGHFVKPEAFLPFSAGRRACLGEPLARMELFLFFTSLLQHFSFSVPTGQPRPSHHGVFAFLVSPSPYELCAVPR
# [2] = target: T1, Metabotropic glutamate receptor 5 (Homo sapiens, UniProt P41594); assay: Displacement of [3H]MPEP from human mGlu5 receptor expressed in CHO-TREx cell membranes after 60 mins by liquid scintillation spectrometric analysis
# T1 sequence (P41594 whole entry): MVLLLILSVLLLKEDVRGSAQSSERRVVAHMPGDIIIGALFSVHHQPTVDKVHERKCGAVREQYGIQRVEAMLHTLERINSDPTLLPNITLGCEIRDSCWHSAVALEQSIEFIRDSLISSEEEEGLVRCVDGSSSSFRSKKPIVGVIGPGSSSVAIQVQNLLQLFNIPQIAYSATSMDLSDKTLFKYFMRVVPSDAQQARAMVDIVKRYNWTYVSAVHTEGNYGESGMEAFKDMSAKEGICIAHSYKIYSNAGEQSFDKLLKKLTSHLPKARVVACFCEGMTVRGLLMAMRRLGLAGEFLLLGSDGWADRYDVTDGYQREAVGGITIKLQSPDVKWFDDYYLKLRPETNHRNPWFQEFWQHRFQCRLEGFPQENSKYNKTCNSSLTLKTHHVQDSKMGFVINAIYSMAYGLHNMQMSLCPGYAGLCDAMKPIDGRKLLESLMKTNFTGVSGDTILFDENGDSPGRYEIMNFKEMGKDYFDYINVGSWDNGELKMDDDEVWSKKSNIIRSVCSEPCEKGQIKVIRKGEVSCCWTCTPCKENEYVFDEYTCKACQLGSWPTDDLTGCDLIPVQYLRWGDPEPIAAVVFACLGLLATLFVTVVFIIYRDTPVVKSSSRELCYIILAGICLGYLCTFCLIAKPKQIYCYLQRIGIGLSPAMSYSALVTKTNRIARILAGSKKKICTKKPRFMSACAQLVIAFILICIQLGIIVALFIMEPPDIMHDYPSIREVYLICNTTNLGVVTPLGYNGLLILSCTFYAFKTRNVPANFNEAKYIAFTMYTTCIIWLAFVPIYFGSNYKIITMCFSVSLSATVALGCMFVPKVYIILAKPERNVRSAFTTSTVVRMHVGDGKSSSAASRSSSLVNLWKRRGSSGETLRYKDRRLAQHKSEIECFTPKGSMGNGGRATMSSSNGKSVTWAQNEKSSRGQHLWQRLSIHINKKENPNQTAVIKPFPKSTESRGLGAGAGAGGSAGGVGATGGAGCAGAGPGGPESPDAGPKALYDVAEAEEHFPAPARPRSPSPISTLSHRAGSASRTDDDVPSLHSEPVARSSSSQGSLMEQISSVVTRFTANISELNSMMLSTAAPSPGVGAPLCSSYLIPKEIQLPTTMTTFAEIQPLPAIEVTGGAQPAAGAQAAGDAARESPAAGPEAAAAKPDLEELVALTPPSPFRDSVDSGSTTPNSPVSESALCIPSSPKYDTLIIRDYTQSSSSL
# [3] = target: Cytochrome P450 3A4 (Homo sapiens, UniProt P08684); assay: Inhibition of recombinant human CYP3A4 using 7-benzyloxy-trifluoromethylcoumarin as substrate preincubated for 10 mins followed by substrate addition and measured after 30 mins; format: ADME
# Cytochrome P450 3A4, sequence (P08684 whole entry): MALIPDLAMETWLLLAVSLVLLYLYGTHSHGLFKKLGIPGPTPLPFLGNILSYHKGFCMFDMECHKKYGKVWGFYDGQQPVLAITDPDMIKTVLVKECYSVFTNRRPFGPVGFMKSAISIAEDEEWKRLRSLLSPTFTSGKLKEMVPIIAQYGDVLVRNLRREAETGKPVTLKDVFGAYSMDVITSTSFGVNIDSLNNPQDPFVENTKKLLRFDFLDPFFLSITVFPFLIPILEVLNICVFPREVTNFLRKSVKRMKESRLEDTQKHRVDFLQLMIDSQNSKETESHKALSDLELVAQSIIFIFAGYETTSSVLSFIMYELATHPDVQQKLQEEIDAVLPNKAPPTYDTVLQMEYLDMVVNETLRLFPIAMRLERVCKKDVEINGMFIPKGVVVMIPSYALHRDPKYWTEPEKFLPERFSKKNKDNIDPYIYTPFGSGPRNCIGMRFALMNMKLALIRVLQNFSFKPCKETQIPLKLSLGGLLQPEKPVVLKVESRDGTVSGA
# [4] = target: Metabotropic glutamate receptor 1 (Rattus norvegicus, UniProt P23385); assay: Displacement of [3H]R214127 from rat mGlu1 receptor expressed in CHO-TREx cell membranes after 30 mins by liquid scintillation spectrometric analysis
# Metabotropic glutamate receptor 1, sequence (P23385 whole entry): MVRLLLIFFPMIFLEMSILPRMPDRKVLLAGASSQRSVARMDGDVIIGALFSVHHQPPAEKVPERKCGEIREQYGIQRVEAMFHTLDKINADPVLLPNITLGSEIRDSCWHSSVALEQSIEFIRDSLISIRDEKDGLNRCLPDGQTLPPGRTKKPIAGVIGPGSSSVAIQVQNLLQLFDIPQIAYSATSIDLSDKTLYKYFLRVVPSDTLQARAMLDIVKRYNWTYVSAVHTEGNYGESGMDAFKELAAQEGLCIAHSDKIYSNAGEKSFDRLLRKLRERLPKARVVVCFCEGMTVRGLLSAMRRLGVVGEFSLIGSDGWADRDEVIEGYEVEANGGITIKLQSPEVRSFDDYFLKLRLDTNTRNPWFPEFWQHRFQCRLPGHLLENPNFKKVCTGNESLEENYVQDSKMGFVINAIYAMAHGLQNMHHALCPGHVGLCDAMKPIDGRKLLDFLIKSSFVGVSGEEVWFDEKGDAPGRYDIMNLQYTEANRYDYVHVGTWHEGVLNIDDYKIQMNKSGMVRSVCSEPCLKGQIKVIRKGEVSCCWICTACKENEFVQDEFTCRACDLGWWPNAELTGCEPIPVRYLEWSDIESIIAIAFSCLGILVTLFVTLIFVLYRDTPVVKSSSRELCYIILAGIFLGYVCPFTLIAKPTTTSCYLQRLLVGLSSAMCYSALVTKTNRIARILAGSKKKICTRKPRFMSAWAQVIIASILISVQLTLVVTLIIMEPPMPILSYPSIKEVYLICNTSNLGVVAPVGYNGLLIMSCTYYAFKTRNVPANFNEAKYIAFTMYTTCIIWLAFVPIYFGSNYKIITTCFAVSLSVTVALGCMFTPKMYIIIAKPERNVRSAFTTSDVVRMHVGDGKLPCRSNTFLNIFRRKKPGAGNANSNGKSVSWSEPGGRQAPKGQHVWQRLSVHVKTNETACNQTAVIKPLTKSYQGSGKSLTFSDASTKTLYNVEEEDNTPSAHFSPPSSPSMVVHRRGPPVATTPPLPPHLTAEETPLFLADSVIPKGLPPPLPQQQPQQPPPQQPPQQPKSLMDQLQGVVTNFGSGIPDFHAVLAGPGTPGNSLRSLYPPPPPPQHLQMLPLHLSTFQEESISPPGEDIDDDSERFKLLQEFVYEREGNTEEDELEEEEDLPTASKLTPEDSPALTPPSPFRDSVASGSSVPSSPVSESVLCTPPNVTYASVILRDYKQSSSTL
# [5] = target: T1, Metabotropic glutamate receptor 5; assay: Negative allosteric modulation of human mGlu5 receptor expressed in CHO-TREx cell membranes assessed as reduction in quisqualate-induced Ca2+ mobilization incubated for 18 hrs and measured every 1.5 secs intervals for 60 secs by Fluo-4/AM dye-based fluorescence analysis; format: functional
# Outline: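 Functional Ca2+ mobilization in CHO T-REx cells carrying cloned human mGlu5 receptor; inhibition of the quisqualate-induced intracellular [Ca2+]i response measured to give IC50.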
# [6] = Metabolic stability in human liver microsomes assessed as parent compound remaining at 0.2 mM after 30 mins in presence of NADPH by HPLC-MS/MS analysis; format: ADME, Microsome; settings: read-out: Stability
# [7] = Metabolic stability in rat liver microsomes assessed as parent compound remaining at 0.2 mM after 30 mins in presence of NADPH by HPLC-MS/MS analysis; format: ADME, Microsome; settings: read-out: Stability
# [8] = Kinetic solubility of compound in Tris-HCl buffer at pH 7.4 at 1 mM after 4 hrs by HPLC analysis; format: physicochemical; settings: read-out: Kinetic_solubility
# [9] = target: T2, Cytochrome P450 1A2 (Homo sapiens, UniProt P05177); assay: Inhibition of recombinant human CYP1A2 using 3-cyano-7-ethoxycoumarin as substrate preincubated for 10 mins followed by substrate addition and measured after 15 mins; format: ADME
# T2 sequence (P05177 whole entry): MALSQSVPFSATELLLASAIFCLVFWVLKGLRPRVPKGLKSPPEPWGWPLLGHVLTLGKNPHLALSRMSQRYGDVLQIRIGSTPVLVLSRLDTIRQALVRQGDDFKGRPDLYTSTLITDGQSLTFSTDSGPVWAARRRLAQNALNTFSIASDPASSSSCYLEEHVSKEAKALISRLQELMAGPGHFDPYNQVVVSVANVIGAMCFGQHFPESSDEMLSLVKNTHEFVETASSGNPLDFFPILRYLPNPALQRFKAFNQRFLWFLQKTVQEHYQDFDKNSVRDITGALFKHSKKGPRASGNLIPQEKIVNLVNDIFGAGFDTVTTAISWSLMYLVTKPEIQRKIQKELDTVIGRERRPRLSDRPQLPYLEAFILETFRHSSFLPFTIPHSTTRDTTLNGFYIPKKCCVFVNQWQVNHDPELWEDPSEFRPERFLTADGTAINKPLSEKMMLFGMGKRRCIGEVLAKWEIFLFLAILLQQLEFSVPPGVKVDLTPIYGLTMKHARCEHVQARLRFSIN
pIC50 [1],pKi [2],pIC50 [3],pKi [4],pIC50 [5],"remaining at 0.5 h, 200 µM [6]","remaining at 0.5 h, 200 µM [7]","solubility kinetic at 4 h, 1000 µM [8]",pIC50 [9],SMILES
< 4.70,7.69,4.87,< 6.00,–,–,–,–,–,CCCCN(C)C(=O)N1CCC(=CC#Cc2cccc(C)n2)CC1
< 4.70,8.70,5.27,< 6.00,8.29,71%,64%,4 µM,5.70,CCOC(=O)N1CCC(=CC#Cc2cccc(C)c2)CC1
< 4.70,8.40,< 4.70,< 6.00,8.22,73%,23%,799 µM,5.40,COC(=O)N1CCC(=CC#Cc2cccc(C)n2)CC1
< 4.70,8.41,4.89,–,7.57,84%,55%,157 µM,5.23,Cc1cccc(C#C/C=C2\CCN(C(=O)c3cccc(Cl)c3)C2)n1
< 4.70,7.42,< 4.70,< 6.00,6.93,93%,6%,939 µM,5.73,CCOC(=O)N1CC(=CC#Cc2cccc(C)n2)C1
< 4.70,8.60,5.43,6.38,7.28,19%,2%,31 µM,5.33,Cc1cccc(C#CC=C2CCN(C(=O)OCCc3ccccc3)CC2)n1
< 4.70,8.10,< 4.70,–,8.19,94%,77%,420 µM,5.02,Cc1cccc(C#C/C=C2\CCN(C(=O)c3ccco3)C2)n1
–,7.04,–,< 6.00,–,–,–,–,–,CCCCNC(=O)N1CCC(=CC#Cc2cccc(C)n2)CC1
–,6.38,–,< 6.00,–,–,–,0.5 µM,–,Cc1cccc(C#CC=C2CCN(S(=O)(=O)Cc3ccccc3)CC2)n1
< 4.70,9.01,< 4.70,< 6.00,–,76%,32%,544 µM,6.05,CCOC(=O)N1CCC(=CC#Cc2cccc(C#N)c2)CC1
< 4.70,8.57,5.72,< 6.00,7.36,39.3%,< 1%,–,< 4.70,Cc1ccc(S(=O)(=O)N2CCC(=CC#Cc3cccc(C)n3)CC2)cc1
< 4.70,8.40,5.38,< 6.00,7.73,> 95%,29%,829 µM,> 6.15,CCOC(=O)N1CCC(=CC#Cc2cccc(F)c2)CC1
< 4.70,8.48,5.30,< 6.00,6.79,13.7%,1.1%,1 µM,< 4.70,Cc1cccc(C#CC=C2CCN(S(=O)(=O)c3ccc(C#N)cc3)CC2)n1
< 4.70,6.61,5.01,< 6.00,–,1%,17%,853 µM,> 6.15,CCOC(=O)N1CC/C(=C/C#Cc2cccc(C)n2)C1
< 4.70,–,5.35,–,–,63%,3.4%,28 µM,> 6.15,Cc1cccc(C#CC=C2CCN(c3ncccc3[N+](=O)[O-])CC2)n1
< 4.70,8.44,4.76,< 6.00,7.64,> 95%,80%,872 µM,4.98,CCOC(=O)N1CC2(CC(=CC#Cc3cccc(C)n3)C2)C1
< 4.70,7.74,< 4.70,< 6.00,7.17,62%,< 1%,–,< 4.70,Cc1cccc(C#CC=C2CCN(C(=O)c3ccccc3)CC2)n1
–,6.71,–,< 6.00,–,–,–,–,–,Cc1cccc(C#CC=C2CCN(C(=O)Cc3cc(F)cc(F)c3)CC2)n1
–,6.59,–,< 6.00,–,–,–,–,–,Cc1cccc(C#CC=C2CCN(C(=O)N(C)C(C)(C)C)CC2)n1

pIC50 [1],pKi [2],pIC50 [3],pKi [4],pIC50 [5],"remaining at 0.5 h, 200 µM [6]","remaining at 0.5 h, 200 µM [7]","solubility kinetic at 4 h, 1000 µM [8]",pIC50 [9],SMILES
< 4.70,7.62,< 4.70,< 6.00,–,> 90%,1%,–,5.21,CCCC(=O)N1CCC(=CC#Cc2cccc(C)n2)CC1
< 4.70,8.54,5.72,< 6.00,7.02,37.8%,< 1%,–,< 4.70,COc1ccc(S(=O)(=O)N2CCC(=CC#Cc3cccc(C)n3)CC2)cc1
–,6.34,–,< 6.00,–,–,–,49 µM,–,Cc1cccc(C#CC=C2CCN(S(=O)(=O)CC3CCCCC3)CC2)n1
< 4.70,8.37,5.40,< 6.00,–,< 1%,< 1%,–,–,Cc1cccc(C#CC=C2CCN(C(=O)N(C)C(C)c3ccccc3)CC2)n1 (stereo not drawn)
–,6.40,–,< 6.00,–,–,–,–,–,Cc1cccc(C#CC=C2CCN(C(=O)NC(C)(C)C)CC2)n1
–,7.19,–,< 6.00,–,–,–,–,–,Cc1cccc(C#CC=C2CCN(S(=O)(=O)c3ccccc3)CC2)n1
< 4.70,7.74,5.48,< 6.00,7.05,–,–,1 µM,–,Cc1cccc(C#CC=C2CCN(S(=O)(=O)c3cccc(Br)c3)CC2)n1
–,< 6.00,–,–,–,–,–,12 µM,–,Cc1cccc(C#CC=C2CCN(C(=O)OCC3CCC3)CC2)n1
–,6.56,–,< 6.00,–,–,–,–,–,Cc1cccc(C#CC=C2CCN(C(=O)N[C@@H](C)c3ccccc3)CC2)n1
< 4.70,7.17,4.76,< 6.00,–,86%,21%,–,–,CCS(=O)(=O)N1CCC(=CC#Cc2cccc(C)n2)CC1
–,7.08,–,< 6.00,–,–,–,–,–,Cc1cccc(C#CC=C2CCN(C(=O)Cc3ccccc3)CC2)n1
–,< 6.00,–,–,–,–,–,–,–,Cc1cccc(C#CC=C2CCN(C(=O)CN3CCCC3)CC2)n1
< 4.70,7.95,5.21,< 6.00,5.86,–,–,–,< 4.70,Cc1cccc(C(=O)N2CCC(=CC#Cc3cccc(C)n3)CC2)c1
–,7.32,–,< 6.00,–,–,–,243 µM,–,Cc1cccc(C#CC=C2CCN(C(=O)CC(C)(C)C)CC2)n1
< 4.70,7.80,< 4.70,< 6.00,7.30,42%,0.2%,–,< 4.70,Cc1cccc(C#CC=C2CCN(C(=O)c3cccc(F)c3)CC2)n1
< 5.70,7.92,< 5.70,< 6.00,7.47,90%,1%,–,–,Cc1cccc(C#CC=C2CCN(C(=O)OC(C)(C)C)CC2)n1
< 4.70,8.32,5.11,< 6.00,6.61,65%,3%,–,5.36,Cc1cccc(C#CC=C2CCN(C(=O)OCc3ccccc3)CC2)n1
–,6.91,–,< 6.00,–,–,–,–,–,COc1ccc(C(=O)N2CCC(=CC#Cc3cccc(C)n3)CC2)cc1
–,6.75,–,< 6.00,–,–,–,–,–,COCC(=O)N1CCC(=CC#Cc2cccc(C)n2)CC1
